Substrate in series [1]: CCn1nccc1Oc1cc(CCCC(C)(C)O)cnc1NC(=O)NC
The series can be described thus: (§1) Activity of human recombinant Glucokinase measured over 5 mins by spectrophotometry. In a few lines:
(§2)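 S_0.5 (K_m for glucose) measured with recombinant human GK; duplicate determinations (n = 2).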

Substrate in series [2]: CCn1nccc1Oc1cc(C[C@H]2CCO[C@H](COC)C2)cnc1NC(=O)NC
Described as §1. In a few lines:
as §2

Substrate in series [3]: CCn1nccc1Oc1cc(C[C@H]2CC[C@H](O)CC2)cnc1NC(=O)NC
The series is described as §1. In outline:
as §2

Substrate in series [4]: CNC(=O)Nc1ncc(CC2CCOCC2)cc1Oc1ccnn1C(C)C
The description is as §1. In outline:
as §2

Substrate in series [5]: CCc1ncccc1Oc1cc(CCCCOC)cnc1NC(=O)NC
The series is described as §1. In a few lines: as §2

Substrate in series [6]: CCn1nccc1Oc1cc(C[C@H]2C[C@@](C)(O)C2)cnc1NC(=O)NC
The series is described as §1. In outline:
as §2

Substrate in series [7]: CCn1nc(COC)cc1Oc1cc(CC2CCOCC2)cnc1NC(=O)NC
The description is as §1. In outline: as §2

Substrate in series [8]: CCc1ncccc1Oc1cc(CCCOC)cnc1NC(=O)NC
Described as §1. In a few lines:
as §2

Substrate in series [9]: CCn1nccc1Oc1cc(C[C@H]2C[C@H](O)C2)cnc1NC(=O)NC
The series is described as §1. In outline: as §2

Substrate in series [10]: CCn1nccc1Oc1cc(C[C@H]2CC[C@@H](O)CC2)cnc1NC(=O)NC
The series is described as §1. In outline: as §2

Substrate in series [11]: CCn1nccc1Oc1cc(CCCCOC)cnc1NC(=O)NC
The series is described as §1. In a few lines:
as §2

Substrate in series [12]: CCn1nccc1Oc1cc(C[C@@H]2CCO[C@@H](COC)C2)cnc1NC(=O)NC
The description is as §1. In a few lines:
as §2

Substrate in series [13]: CCc1ncccc1Oc1cc(CC2CCOCC2)cnc1NC(=O)NC
The series is described as §1. In a few lines:
as §2

Substrate in series [14]: CCc1ncccc1Oc1cc(CCCCO)cnc1NC(=O)NC
The description is as §1. In a few lines: as §2

Substrate in series [15]: CCn1nccc1Oc1cc(C[C@H]2CC[C@@](C)(O)CC2)cnc1NC(=O)NC
Described as §1. In outline: as §2

Substrate in series [16]: CCc1ncccc1Oc1cc(CC2CCCCC2)cnc1NC(=O)NC
The description is as §1. In outline:
as §2

Substrate in series [17]: CCn1nccc1Oc1cc(CC2CCOCC2)cnc1NC(=O)NC
The series is described as §1. In a few lines: as §2

Substrate in series [18]: CCn1nccc1Oc1cc(CN2CCOCC2)cnc1NC(=O)NC
Described as §1. In outline: as §2

Substrate in series [19]: CCOCCc1cnc(NC(=O)NC)c(Oc2cccnc2CC)c1
Described as §1. In a few lines: as §2

Substrate in series [20]: CCn1nccc1Oc1cc(C[C@H]2CC[C@](C)(O)CC2)cnc1NC(=O)NC
The series is described as §1. In outline: as §2

Substrate in series [21]: CCc1ncccc1Oc1cc(CC(C)C)cnc1NC(=O)NC
The description is as §1. In a few lines: as §2

Substrate in series [22]: CCn1nccc1Oc1cc(C[C@H]2C[C@@H](O)C2)cnc1NC(=O)NC
Described as §1. In a few lines: as §2

Substrate in series [23]: CCn1nccc1Oc1cc(C(O)C2CCOCC2)cnc1NC(=O)NC
The series is described as §1. In a few lines:
as §2

B1: Hexokinase-4 (Homo sapiens), P35557 (protein)
chain: MLDDRARMEAAKKEKVEQILAEFQLQEEDLKKVMRRMQKEMDRGLRLETHEEASVKMLPTYVRSTPEGSEVGDFLSLDLGGTNFRVMLVKVGEGEEGQWSVKTKHQMYSIPEDAMTGTAEMLFDYISECISDFLDKHQMKHKKLPLGFTFSFPVRHEDIDKGILLNWTKGFKASGAEGNNVVGLLRDAIKRRGDFEMDVVAMVNDTVATMISCYYEDHQCEVGMIVGTGCNACYMEEMQNVELVEGDEGRMCVNTEWGAFGDSGELDEFLLEYDRLVDESSANPGQQLYEKLIGGKYMGELVRLVLLRLVDENLLFHGEASEQLRTRGAFETRFVSQVESDTGDRKQIYNILSTLGLRPSTTDCDIVRRACESVSTRAAHMCSAGLAGVINRMRESRSEDVMRITVGVDGSVYKLHPSFKERFHASVRRLTPSCEITFIESEEGSGRGAALVSAVACKKACMLGQ
On to B1, for which the Km was determined as 840 µM in series [1]; 940 µM in series [2]; 710 µM in [3]; 950 µM in [4]; 820 µM in series [5]; 820 µM in series [6]. Further, the Km in [7] came to 850 µM; in series [8], 870 µM; in series [9] it was 630 µM; in [10] it was 760 µM; in [11] it was 860 µM; in series [12], 880 µM. Further, the Km in series [13] was 850 µM; in [14] it was 850 µM; in series [15], 560 µM; in [16], 760 µM; in [17], 840 µM; in series [18], 860 µM. Also, the Km in series [19] was found to be 880 µM; in series [20], 690 µM; in series [21], 660 µM; in series [22] it was 720 µM; in [23], 1200 µM.

The record behind these values is ChEMBL document CHEMBL3351938, “C5-Alkyl-2-methylurea-Substituted Pyridines as a New Class of Glucokinase Activators” (ACS Med Chem Lett, 2014).
